From ChEMBL document CHEMBL4138318, “Discovery of 5-Cyano-6-phenylpyrimidin Derivatives Containing an Acylurea Moiety as Orally Bioavailable Reversal Agents against P-Glycoprotein-Mediated Mutidrug Resistance” (J Med Chem, 2018)

What was measured:
[1] = Cytotoxicity against human SW620 cells assessed as survival at 2 uM after 72 hrs by MTT assay relative to control; format: cell-based, SW-620; details: read-out: Survival
[2] = molecular target: ATP-dependent translocase ABCB1 (Homo sapiens, UniProt P08183); experiment: Inhibition of ABCB1 in human SW620/AD300 cells assessed as potentiation of paclitaxel-induced cytotoxicity by measuring fold reduction in paclitaxel IC50 at 2 uM after 72 hrs by MTT assay relative to paclitaxel alone; format: cell-based
Sequence of ATP-dependent translocase ABCB1 (P08183 whole entry): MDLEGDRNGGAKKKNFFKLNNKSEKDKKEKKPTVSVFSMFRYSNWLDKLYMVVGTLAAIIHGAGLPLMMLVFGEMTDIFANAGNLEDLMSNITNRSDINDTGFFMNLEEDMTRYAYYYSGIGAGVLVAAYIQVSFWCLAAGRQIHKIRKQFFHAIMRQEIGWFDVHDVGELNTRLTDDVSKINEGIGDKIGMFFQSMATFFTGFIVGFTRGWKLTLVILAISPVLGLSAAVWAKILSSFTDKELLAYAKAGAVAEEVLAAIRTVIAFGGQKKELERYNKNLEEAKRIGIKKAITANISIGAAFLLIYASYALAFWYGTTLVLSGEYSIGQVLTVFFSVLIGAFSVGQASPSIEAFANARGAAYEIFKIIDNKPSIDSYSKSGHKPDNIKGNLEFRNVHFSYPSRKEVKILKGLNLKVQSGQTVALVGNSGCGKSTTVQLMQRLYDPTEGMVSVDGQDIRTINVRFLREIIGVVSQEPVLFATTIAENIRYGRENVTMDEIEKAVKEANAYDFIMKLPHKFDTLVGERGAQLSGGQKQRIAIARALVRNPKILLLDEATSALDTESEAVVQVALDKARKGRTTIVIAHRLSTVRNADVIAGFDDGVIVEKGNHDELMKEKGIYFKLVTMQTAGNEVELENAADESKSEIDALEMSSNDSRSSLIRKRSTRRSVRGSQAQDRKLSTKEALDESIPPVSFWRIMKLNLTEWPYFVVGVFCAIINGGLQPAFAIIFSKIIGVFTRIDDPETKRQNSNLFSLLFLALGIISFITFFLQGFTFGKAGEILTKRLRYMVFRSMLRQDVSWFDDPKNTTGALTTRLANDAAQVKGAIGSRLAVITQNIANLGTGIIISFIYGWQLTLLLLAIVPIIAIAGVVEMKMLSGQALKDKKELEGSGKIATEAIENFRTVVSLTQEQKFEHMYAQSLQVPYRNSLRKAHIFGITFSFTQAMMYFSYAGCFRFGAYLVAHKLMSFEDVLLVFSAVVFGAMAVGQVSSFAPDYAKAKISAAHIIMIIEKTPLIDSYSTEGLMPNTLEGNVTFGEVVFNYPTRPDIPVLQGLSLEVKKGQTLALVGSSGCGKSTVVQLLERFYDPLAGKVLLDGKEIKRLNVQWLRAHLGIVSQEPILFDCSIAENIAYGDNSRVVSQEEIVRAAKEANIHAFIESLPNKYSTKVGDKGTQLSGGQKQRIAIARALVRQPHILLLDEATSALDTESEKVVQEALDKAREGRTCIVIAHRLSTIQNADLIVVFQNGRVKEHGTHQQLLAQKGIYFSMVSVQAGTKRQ
How it was run: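 SW620/AD300 cells (~5×10^3/well) treated with graded paclitaxel with or without modulator (2 µM, or 0.5-2 µM in dose series; 0.1% DMSO solvent control) for 72 h; MTT (5 mg/mL stock) added 4 h, absorbance 490 nm. IC50 as mean ± SD of three independent runs; reversal fold = paclitaxel IC50 without/with modulator.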

[3] = Cytotoxicity against human SW620/AD300 cells assessed as survival at 2 uM after 72 hrs by MTT assay relative to control; format: cell-based; details: read-out: Survival

SMILES	viability at 72 h, 2 µM [1]	fold change (FC) [2]	viability at 72 h, 2 µM [3]
CC(C)c1ccc(-c2nc(SCC(=O)NC(=O)Nc3ccccn3)nc(Nc3cccc(C(F)(F)F)c3)c2C#N)cc1	> 90%	37.04	> 90%
Cc1ccc(Nc2nc(SCc3cn(CC(=O)NC(=O)Nc4ccccn4)nn3)nc(-c3ccc(C(C)C)cc3)c2C#N)cc1	> 90%	6.86	> 90%
COc1cc(-c2nc(SCc3cn(CC(=O)NC(=O)Nc4ccccn4)nn3)nc(Nc3ccc(C)cc3)c2C#N)cc(OC)c1OC	> 90%	6.23	> 90%
Cc1ccc(-c2nc(SCc3cn(CC(=O)NC(=O)Nc4ccccn4)nn3)nc(Nc3cccc(C(F)(F)F)c3)c2C#N)cc1	> 90%	1.88	> 90%
Cc1ccc(Nc2nc(SCC(=O)NC(=O)Nc3ccccn3)nc(-c3ccc(C(C)C)cc3)c2C#N)cc1	> 90%	1.64	> 90%
CC(C)c1ccc(Nc2nc(SCc3cn(CC(=O)NC(=O)Nc4ccccn4)nn3)nc(-c3ccc(C(C)C)cc3)c2C#N)cc1	> 90%	9.49	> 90%
N#Cc1c(Nc2ccccc2Cl)nc(SCC(=O)NC(=O)Nc2ccccn2)nc1-c1ccc(F)c(F)c1	> 90%	14.24	> 90%
N#Cc1c(Nc2cccc(Cl)c2)nc(SCC(=O)NC(=O)Nc2ccccn2)nc1-c1ccc(F)c(F)c1	> 90%	4.37	> 90%
COc1cc(-c2nc(SCC(=O)NC(=O)Nc3ccccc3)nc(Nc3ccc(F)cc3)c2C#N)cc(OC)c1OC	> 90%	25.37	> 90%
Cc1ccccc1Nc1nc(SCc2cn(CC(=O)NC(=O)Nc3ccccn3)nn2)nc(-c2ccc(C(C)C)cc2)c1C#N	> 90%	4.69	> 90%
COc1cc(-c2nc(SCc3cn(Cc4ccccc4Cl)nn3)nc(Nc3ccc(C)cc3)c2C#N)cc(OC)c1OC	–	27.54	–
CC(C)c1ccc(-c2nc(SCc3cn(CC(=O)NC(=O)Nc4ccccn4)nn3)nc(Nc3ccc(F)cc3)c2C#N)cc1	> 90%	2.11	> 90%
COc1cc(-c2nc(SCC(=O)NC(=O)Nc3ccccn3)nc(Nc3cccc(C(F)(F)F)c3)c2C#N)cc(OC)c1OC	> 90%	58.14	> 90%
N#Cc1c(Nc2cccc(C(F)(F)F)c2)nc(SCC(=O)NC(=O)Nc2ccccn2)nc1-c1ccc(F)c(F)c1	> 90%	3.11	> 90%
COc1cc(-c2nc(SCc3cn(CC(=O)NC(=O)Nc4ccccn4)nn3)nc(Nc3cccc(C(F)(F)F)c3)c2C#N)cc(OC)c1OC	> 90%	1.35	> 90%
COc1ccc(Nc2nc(SCc3cn(CC(=O)NC(=O)Nc4ccccn4)nn3)nc(-c3ccc(C)cc3)c2C#N)cc1	> 90%	1.18	> 90%
COc1ccc(Nc2nc(SCC(=O)NC(=O)Nc3ccccn3)nc(-c3ccc(C(C)C)cc3)c2C#N)cc1	> 90%	2.17	> 90%
CC(C)c1ccc(-c2nc(SCc3cn(CC(=O)NC(=O)Nc4ccccn4)nn3)nc(Nc3ccc(Cl)cc3)c2C#N)cc1	> 90%	1.66	> 90%
N#Cc1c(Nc2ccc(Cl)cc2)nc(SCC(=O)NC(=O)Nc2ccccn2)nc1-c1ccc(Cl)cc1	> 90%	2.32	> 90%
N#Cc1c(Nc2cccc(C(F)(F)F)c2)nc(SCc2cn(CC(=O)NC(=O)Nc3ccccn3)nn2)nc1-c1ccc(Br)cc1	> 90%	2.4	> 90%
CC(C)c1ccc(-c2nc(SCc3cn(CC(=O)NC(=O)Nc4ccccn4)nn3)nc(Nc3ccccc3O)c2C#N)cc1	> 90%	13.64	> 90%
COc1cc(-c2nc(SCc3ccccc3)nc(Nc3ccc(Cl)cc3)c2C#N)cc(OC)c1OC	> 90%	1.24	> 90%
Cc1ccc(-c2nc(SCC(=O)NC(=O)Nc3ccccn3)nc(Nc3cccc(C(F)(F)F)c3)c2C#N)cc1	> 90%	6.06	> 90%
Cc1ccc(Nc2nc(SCc3cn(Cc4ccccc4Cl)nn3)nc(-c3ccc(Br)cc3)c2C#N)cc1	–	3.39	–
N#Cc1c(Nc2cccc(C(F)(F)F)c2)nc(SCC(=O)NC(=O)Nc2ccccn2)nc1-c1ccc(Cl)cc1	> 90%	2.86	> 90%

SMILES	viability at 72 h, 2 µM [1]	fold change (FC) [2]	viability at 72 h, 2 µM [3]
N#Cc1c(Nc2ccc(Cl)cc2)nc(SCC(=O)NC(=O)Nc2ccccn2)nc1-c1ccc(F)c(F)c1	> 90%	3.5	> 90%
COc1ccccc1Nc1nc(SCc2cn(CC(=O)NC(=O)Nc3ccccn3)nn2)nc(-c2ccc(C)cc2)c1C#N	> 90%	10.71	> 90%
Cc1ccc(-c2nc(SCc3cn(CC(=O)NC(=O)Nc4ccccn4)nn3)nc(Nc3cccc(Cl)c3)c2C#N)cc1	> 90%	13.42	> 90%
Cc1cccc(Nc2nc(SCC(=O)NC(=O)Nc3ccccn3)nc(-c3ccc(C(C)C)cc3)c2C#N)c1	> 90%	2.62	> 90%
COc1cc(-c2nc(SCC(=O)NC(=O)Nc3ccccc3)nc(Nc3ccc(C(C)C)cc3)c2C#N)cc(OC)c1OC	> 90%	25.07	> 90%
COc1cc(-c2nc(SCc3cn(CC(=O)NC(=O)Nc4ccccn4)nn3)nc(Nc3cccc(Cl)c3)c2C#N)cc(OC)c1OC	> 90%	1.37	> 90%
COc1cc(-c2nc(SCC(=O)NC(=O)Nc3ccccn3)nc(Nc3ccccc3Cl)c2C#N)cc(OC)c1OC	> 90%	38.05	> 90%
COc1ccc(Nc2nc(SCc3cn(CC(=O)NC(=O)Nc4ccccn4)nn3)nc(-c3ccc(C(C)C)cc3)c2C#N)cc1	> 90%	6.3	> 90%
COc1ccccc1Nc1nc(SCC(=O)NC(=O)Nc2ccccn2)nc(-c2ccc(F)c(F)c2)c1C#N	> 90%	13.42	> 90%
COc1ccccc1Nc1nc(SCC(=O)NC(=O)Nc2ccccn2)nc(-c2cc(OC)c(OC)c(OC)c2)c1C#N	> 90%	8.67	> 90%
COc1ccccc1Nc1nc(SCC(=O)NC(=O)Nc2ccccc2)nc(-c2cc(OC)c(OC)c(OC)c2)c1C#N	> 90%	3.66	> 90%
CC(C)c1ccc(-c2nc(SCc3cn(CC(=O)NC(=O)Nc4ccccn4)nn3)nc(Nc3cccc([N+](=O)[O-])c3)c2C#N)cc1	> 90%	2.99	> 90%
Cc1ccc(Nc2nc(SCc3cn(CC(=O)NC(=O)Nc4ccccn4)nn3)nc(-c3ccc(Br)cc3)c2C#N)cc1	> 90%	1.41	> 90%
Cc1ccccc1Nc1nc(SCc2cn(Cc3ccc(Cl)cc3)nn2)nc(-c2ccccc2)c1C#N	–	116	–
Cc1ccc(Nc2nc(SCc3cn(Cc4ccccc4Cl)nn3)nc(-c3ccc(C)cc3)c2C#N)cc1	–	21.69	–
COc1cc(-c2nc(SCC(=O)NC(=O)Nc3ccccn3)nc(Nc3cccc([N+](=O)[O-])c3)c2C#N)cc(OC)c1OC	> 90%	82.08	> 90%
Cc1ccc(-c2nc(SCc3cn(CC(=O)NC(=O)Nc4ccccn4)nn3)nc(Nc3ccc(C(C)C)cc3)c2C#N)cc1	> 90%	1.18	> 90%
CC(C)c1ccc(-c2nc(SCc3cn(CC(=O)NC(=O)Nc4ccccn4)nn3)nc(Nc3ccccc3F)c2C#N)cc1	> 90%	2.74	> 90%
COc1cc(-c2nc(SCC(=O)NC(=O)Nc3ccccn3)nc(Nc3ccc(Cl)cc3)c2C#N)cc(OC)c1OC	> 90%	12.61	> 90%
COc1cc(-c2nc(SCC(=O)NC(=O)Nc3ccccn3)nc(Nc3ccc(C(F)(F)F)cc3)c2C#N)cc(OC)c1OC	> 90%	3.56	> 90%
COc1cc(-c2nc(SCc3ccccc3)nc(Nc3cccc(Cl)c3)c2C#N)cc(OC)c1OC	> 90%	1.05	> 90%
COc1cc(-c2nc(SCC(=O)Nc3ccccn3)nc(Nc3cccc(Cl)c3)c2C#N)cc(OC)c1OC	> 90%	5.51	> 90%
Cc1ccc(Nc2nc(SCC(=O)NC(=O)Nc3ccccn3)nc(-c3ccccc3)c2C#N)cc1	> 90%	1.67	> 90%
Cc1ccc(Nc2nc(SCc3cn(Cc4ccccc4Cl)nn3)nc(-c3ccc(C(C)C)cc3)c2C#N)cc1	–	46	–
